# Measured values from different studies.
# Compare with care: the assays were run in different laboratories.
# Target: Homeodomain-interacting protein kinase 3 (HIPK3, Homo sapiens, UniProt Q9H422)
SMILES,observed,mode,method,tested at,measurement,result
CC(C)CC(=O)N1CCc2nc(-c3ccc(Br)cc3)nc(N(C)Cc3ccccc3)c2C1,cell-free assay,,competition with immobilised ligand,0.1 µM,remaining binding,100%
O=C(O)c1ccc2c(c1)nc(Nc1cccc(F)c1)c1ccncc12,enzyme activity,inhibitor,radiometric,1 µM,remaining activity,10%
CNC(=O)c1cc(Oc2ccc(NC(=O)Nc3ccc(Cl)c(C(F)(F)F)c3)cc2)ccn1,cell-free assay,,,0.5 µM,remaining signal,85.7%
COc1cccc(CCNc2nc3cc(C(=O)O)ccc3c3cnccc23)c1,enzyme activity,inhibitor,radiometric,1 µM,remaining activity,21%
COc1cc(/C=C/C(=O)CC(=O)/C=C/c2ccc(O)c(OC)c2)ccc1O,enzyme activity,inhibitor,,1 µM,activity vs control,88%
CCCOc1ccc([C@H]2[C@H](C(=O)O)[C@@H](c3ccc4c(c3)OCO4)CN2CC(=O)Nc2c(CC)cccc2CC)cc1,cell-free assay,,competition with immobilised ligand,1 µM,remaining binding,74%
COc1cccc(CCNc2nc3cc(C(=O)O)ccc3c3cncnc23)c1,enzyme activity,inhibitor,radiometric,1 µM,remaining activity,27%
COc1ccc2c(O[C@@H]3C[C@H]4C(=O)N[C@]5(C(=O)O)CC5/C=C\CCCCC[C@H](NC(=O)OC5CCCC5)C(=O)N4C3)cc(-c3csc(NC(=O)C(C)C)n3)nc2c1C (stereo partly drawn),cell-free assay,,competition with immobilised ligand,1 µM,remaining binding,83%
COc1cc(-c2cc(-c3ccc(N4CCNCC4)cc3)cnc2C)cc(OC)c1OC,enzyme activity,inhibitor,,1 µM,inhibition,2%
CN1CC(Oc2cnc(C#N)cc2-c2ccn3nc(NC(=O)C4CC4)cc3c2)C1,enzyme activity,inhibitor,,1 µM,inhibition,-3%
O=C(O)c1ccc2c(c1)nc(Nc1ccc(Cl)cc1)c1ccncc12,enzyme activity,inhibitor,radiometric,1 µM,remaining activity,9%
NS(=O)(=O)c1cc(NC(=O)Cc2ccccc2)ccc1Oc1cccc(Cl)c1,cell-free assay,,competition with immobilised ligand,1 µM,remaining binding,84%
O=C(O)c1ccc2c(c1)nc(NCCc1cccc(F)c1)c1ccncc12,enzyme activity,inhibitor,radiometric,1 µM,remaining activity,8%
O=C(Nc1cccnn1)N1CC(C/C=C/c2cncc(Oc3ccc(C(F)(F)F)cn3)n2)C1,cell-free assay,,competition with immobilised ligand,1 µM,remaining binding,74%
O=C1Nc2ccc(Cl)cc2C1=Cc1cc(Cl)c(O)c(Cl)c1,cell-free assay,,,0.5 µM,remaining signal,91.5%
CNC(=O)Nc1ccc2c(c1)[C@@]1(CC2)OC(=O)N(CC(=O)N(Cc2ccc(F)cc2)[C@@H](C)C(F)(F)F)C1=O,cell-free assay,,competition with immobilised ligand,1 µM,remaining binding,90%
COc1cc2ncnc(Nc3ccc(F)c(Cl)c3)c2cc1OCCCN1CCOCC1,cell-free assay,,,0.5 µM,remaining signal,103%
N#Cc1cccc(Nc2nc3cc(C(=O)O)ccc3c3cnccc23)c1,enzyme activity,inhibitor,radiometric,1 µM,remaining activity,13%
Cc1c(C(=O)O)cc(-c2ccc(C3CCNCC3)cc2)c2ccc(-c3ccc(C(F)(F)F)cc3)cc12,binding,,competition with immobilised ligand,1 µM,remaining binding,100%
O=C(O)c1ccc2c(c1)nc(Nc1cccc(F)c1)c1ncncc12,enzyme activity,inhibitor,radiometric,1 µM,remaining activity,5%
CCc1ccccc1C(=O)Nc1n[nH]c2c(C)c(F)c(C3C(C#N)=C(C)N(C)C(C)=C3C#N)cc12,cell-free assay,,competition with immobilised ligand,1 µM,remaining binding,100%
Cc1cc(NC(=O)c2cccc3cc(-c4cccc5[nH]nc(N)c45)ccc23)ccc1F,enzyme activity,inhibitor,,0.1 µM,activity vs control,92%
COc1cc(Nc2cnc(C#N)c(O[C@H](C)CN(C)C)n2)ncc1-c1cnn(C)c1,enzyme activity,inhibitor,radiometric,10 µM,remaining activity,111%
CC/C(=N\NC(=O)NCc1cccc(O)c1)c1ccc(O)c(C)c1O,enzyme activity,inhibitor,,0.1 µM,inhibition,2.5%
CCCS(=O)(=O)Nc1ccc(F)c(C(=O)c2c[nH]c3ncc(-c4ccc(Cl)cc4)cc23)c1F,enzyme activity,inhibitor,,1 µM,inhibition,< 10%
FC(F)(F)Oc1cccc(-c2cnc3ccc(-c4ccncc4)nn23)c1,enzyme activity,inhibitor,radiometric,1 µM,activity vs control,44%
CCN(CC)CCNC(=O)c1c(C)[nH]c(/C=C2\C(=O)Nc3ccc(F)cc32)c1C,enzyme activity,inhibitor,,0.3 µM,inhibition,21%
COc1cc2ncnc(Nc3ccc(Oc4ccccc4)c(C)c3C)c2cc1OC,enzyme activity,inhibitor,,1 µM,inhibition,1%
O=C(O)c1ccc2c(c1)nc(NCCc1cccc(Cl)c1)c1ccncc12,enzyme activity,inhibitor,radiometric,1 µM,remaining activity,29%
Cc1ccc(Nc2nccc(N(C)c3ccc4c(C)n(C)nc4c3)n2)cc1S(N)(=O)=O,enzyme activity,inhibitor,,0.3 µM,inhibition,24%
